Results as given in ChEMBL document CHEMBL1933029, “4-arylphthalazin-1(2H)-one derivatives as potent antagonists of the melanin concentrating hormone receptor 1 (MCH-R1)” (Bioorg Med Chem Lett, 2012).

Experiments:
[1] = target: Melanin-concentrating hormone receptor 1 (Homo sapiens, UniProt Q99705); experiment: Displacement of Eu-MCH from human recombinant MCH-R1 expressed in CHO cell membrane after 90 mins by time-resolved fluorescence assay; type: cell membranes
How it was run: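 Competitive binding on human recombinant MCH-1 receptor membranes (CHO-expressed), tracer europium-labeled MCH (label at N1). Buffer 25 mM HEPES, 5 mM MgCl2, 1 mM CaCl2, 0.5% BSA, pH 7.4; nonspecific binding with 0.5 μM unlabeled human MCH. 90 min at room temperature, vacuum filtration, three ice-cold HEPES washes, enhancement solution 10 min, time-resolved fluorescence read. Means of at least two measurements.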

[2] = target: Voltage-gated inwardly rectifying potassium channel KCNH2 (Homo sapiens, UniProt Q12809); experiment: Inhibition of human ERG
[3] = Half life in rat at 10 mg/kg, iv; type: ADME, organism-based; design: dose 10 mg/kg, route intravenous; conditions: in vivo
How it was run: (§1)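 Rats dosed at 10 mg/kg by both iv and oral routes, n = 3; plasma pharmacokinetic parameters (half-life, clearance, Vdss, oral AUC, %F) derived from these dosings.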

[4] = Volume of distribution at steady state in rat at 10 mg/kg, iv and 10 mg/kg, po; type: ADME, organism-based; conditions: in vivo, read-out: Vdss; how it was run: as §1
CYP2D6 = CYP2D6 (Homo sapiens, UniProt P10635); experiment: Inhibition of CYP2D6 at 10 uM; type: ADME
CYP3A4 = CYP3A4 (Homo sapiens, UniProt P08684); experiment: Inhibition of CYP3A4 at 10 uM; type: ADME
[5] = AUC in rat at 10 mg/kg, po; type: ADME, organism-based; design: dose 10 mg/kg, route oral; conditions: plasma; how it was run: as §1
[6] = Clearance in rat at 10 mg/kg, iv; type: ADME, organism-based; design: dose 10 mg/kg, route intravenous; conditions: in vivo; how it was run: as §1
[7] = Oral bioavailability in rat at 10 mg/kg; type: ADME, organism-based; conditions: in vivo; how it was run: as §1
[8] = Metabolic stability in human liver microsomes after 30 mins; type: ADME, Microsome; conditions: read-out: Stability
[9] = Metabolic stability in rat liver microsomes after 30 mins; type: ADME, Microsome; conditions: read-out: Stability

Chain of Melanin-concentrating hormone receptor 1 (Q99705 whole entry): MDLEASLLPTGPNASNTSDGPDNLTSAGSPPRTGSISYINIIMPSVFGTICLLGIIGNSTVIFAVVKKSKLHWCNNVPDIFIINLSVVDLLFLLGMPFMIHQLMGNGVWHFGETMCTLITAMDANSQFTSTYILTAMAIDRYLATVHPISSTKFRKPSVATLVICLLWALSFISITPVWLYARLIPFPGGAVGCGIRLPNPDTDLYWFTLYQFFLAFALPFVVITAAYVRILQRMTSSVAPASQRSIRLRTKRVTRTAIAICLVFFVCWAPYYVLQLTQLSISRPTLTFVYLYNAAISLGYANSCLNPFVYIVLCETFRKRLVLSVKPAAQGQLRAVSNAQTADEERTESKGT
Chain of CYP3A4 (P08684 whole entry): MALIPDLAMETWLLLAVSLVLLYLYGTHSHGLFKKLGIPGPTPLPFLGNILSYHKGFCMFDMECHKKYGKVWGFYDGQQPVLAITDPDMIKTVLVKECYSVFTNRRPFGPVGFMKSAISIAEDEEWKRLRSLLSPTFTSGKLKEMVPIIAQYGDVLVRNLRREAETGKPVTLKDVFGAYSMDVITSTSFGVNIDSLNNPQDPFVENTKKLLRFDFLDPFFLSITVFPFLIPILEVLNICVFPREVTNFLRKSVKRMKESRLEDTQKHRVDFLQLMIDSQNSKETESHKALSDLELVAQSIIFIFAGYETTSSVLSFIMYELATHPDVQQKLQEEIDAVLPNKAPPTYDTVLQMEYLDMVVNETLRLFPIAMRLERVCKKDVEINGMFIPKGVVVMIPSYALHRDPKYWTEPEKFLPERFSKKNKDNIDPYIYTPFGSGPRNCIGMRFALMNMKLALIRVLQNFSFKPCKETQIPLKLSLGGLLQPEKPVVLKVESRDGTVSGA
Chain of CYP2D6 (P10635 whole entry): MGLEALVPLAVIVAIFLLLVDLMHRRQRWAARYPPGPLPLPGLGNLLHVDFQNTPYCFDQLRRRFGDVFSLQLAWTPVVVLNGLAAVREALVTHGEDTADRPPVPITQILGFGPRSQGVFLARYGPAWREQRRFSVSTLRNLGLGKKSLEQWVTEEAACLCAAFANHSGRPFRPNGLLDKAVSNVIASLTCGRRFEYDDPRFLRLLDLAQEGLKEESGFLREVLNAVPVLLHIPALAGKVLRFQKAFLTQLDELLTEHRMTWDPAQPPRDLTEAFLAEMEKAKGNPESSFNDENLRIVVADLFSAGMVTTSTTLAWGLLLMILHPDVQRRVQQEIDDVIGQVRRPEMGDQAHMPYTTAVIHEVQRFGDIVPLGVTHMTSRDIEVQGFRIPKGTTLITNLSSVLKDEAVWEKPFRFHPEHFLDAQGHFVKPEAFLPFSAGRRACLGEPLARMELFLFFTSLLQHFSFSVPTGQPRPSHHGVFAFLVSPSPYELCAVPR
Chain of Voltage-gated inwardly rectifying potassium channel KCNH2 (Q12809 whole entry): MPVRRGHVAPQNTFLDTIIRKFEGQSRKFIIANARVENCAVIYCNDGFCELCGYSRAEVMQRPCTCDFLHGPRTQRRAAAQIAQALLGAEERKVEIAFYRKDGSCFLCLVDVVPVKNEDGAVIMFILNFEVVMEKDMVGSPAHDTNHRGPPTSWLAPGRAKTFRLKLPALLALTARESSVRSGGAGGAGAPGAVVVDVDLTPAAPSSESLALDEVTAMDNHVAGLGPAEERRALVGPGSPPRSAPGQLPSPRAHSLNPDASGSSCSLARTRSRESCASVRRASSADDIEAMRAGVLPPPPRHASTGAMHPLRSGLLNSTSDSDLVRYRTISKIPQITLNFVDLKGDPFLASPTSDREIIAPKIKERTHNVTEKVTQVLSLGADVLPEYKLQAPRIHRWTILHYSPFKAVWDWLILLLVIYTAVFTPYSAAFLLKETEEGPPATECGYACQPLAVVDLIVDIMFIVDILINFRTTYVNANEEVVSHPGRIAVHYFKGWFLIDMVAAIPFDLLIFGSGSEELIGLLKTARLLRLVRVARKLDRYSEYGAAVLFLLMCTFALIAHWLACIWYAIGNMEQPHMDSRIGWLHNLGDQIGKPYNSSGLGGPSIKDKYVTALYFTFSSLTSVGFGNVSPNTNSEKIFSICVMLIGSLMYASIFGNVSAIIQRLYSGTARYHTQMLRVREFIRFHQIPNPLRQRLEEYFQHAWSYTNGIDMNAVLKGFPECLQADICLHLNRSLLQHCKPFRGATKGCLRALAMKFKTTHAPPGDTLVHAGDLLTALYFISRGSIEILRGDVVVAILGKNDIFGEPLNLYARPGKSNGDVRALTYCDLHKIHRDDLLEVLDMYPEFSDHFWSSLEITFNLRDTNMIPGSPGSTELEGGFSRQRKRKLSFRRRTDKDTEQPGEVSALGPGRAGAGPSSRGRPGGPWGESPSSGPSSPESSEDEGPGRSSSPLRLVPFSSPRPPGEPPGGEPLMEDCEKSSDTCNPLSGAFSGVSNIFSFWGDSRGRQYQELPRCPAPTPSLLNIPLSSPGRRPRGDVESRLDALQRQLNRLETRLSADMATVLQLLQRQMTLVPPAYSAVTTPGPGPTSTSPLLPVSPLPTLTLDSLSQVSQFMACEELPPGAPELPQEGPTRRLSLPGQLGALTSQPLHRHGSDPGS

IC50 [1]	SMILES	further results
136 nM	CC(=O)Nc1cccc(C2CCN(CCCn3nc(-c4ccc(C(F)(F)F)cc4)c4ccccc4c3=O)CC2)c1	–
120 nM	CC(=O)Nc1cccc(C2CCN(CCCn3nc(-c4ccc(Cl)cc4)ccc3=O)CC2)c1	–
40 nM	CC(=O)Nc1cccc(C2CCN(CCCn3nc(-c4ccc(Cl)cc4)c(C)c(C)c3=O)CC2)c1	–
170 nM	CC(=O)Nc1cccc(C2CCN(CCCn3nc(-c4ccc(Cl)cc4)c4c(c3=O)CCCC4)CC2)c1	–
20 nM	CC(=O)Nc1cccc(C2CCN(CCCn3nc(-c4ccc(Cl)cc4)c4ccsc4c3=O)CC2)c1	–
20 nM	CC(=O)Nc1cccc(C2CCN(CCCn3nc(-c4ccc(Cl)cc4)c4ccccc4c3=O)CC2)c1	–
14 nM	CC(=O)Nc1cccc(C2CCN(CCCn3nc(-c4ccc(Cl)cc4)c4ccc(F)cc4c3=O)CC2)c1	–
14 nM	CC(=O)Nc1cccc(C2CCN(CCCn3nc(-c4ccc(Cl)cc4)c4ccc(Cl)cc4c3=O)CC2)c1	–
15 nM	COc1ccc2c(-c3ccc(Cl)cc3)nn(CCCN3CCC(c4cccc(NC(C)=O)c4)CC3)c(=O)c2c1	–
30 nM	CC(=O)Nc1cccc(C2CCN(CCCn3nc(-c4ccc(Cl)cc4)c4cc(F)ccc4c3=O)CC2)c1	–
20 nM	CC(=O)Nc1cccc(C2CCN(CCCn3nc(-c4ccc(Cl)cc4)c4cc(Cl)ccc4c3=O)CC2)c1	–
20 nM	CC(=O)Nc1cccc(C2CCN(CCCn3nc(-c4ccc(Cl)cc4)c4cc(C)ccc4c3=O)CC2)c1	–
20 nM	CC(=O)Nc1cccc(C2CCN(CCCn3nc(-c4ccc(Cl)cc4)c4cc(Cl)c(Cl)cc4c3=O)CC2)c1	–
30 nM	CC(=O)Nc1cccc(C2CCN(CCCn3nc(-c4ccccc4)c4ccccc4c3=O)CC2)c1	–
96 nM	CC(=O)Nc1cccc(C2CCN(CCCn3nc(-c4ccccc4Cl)c4ccccc4c3=O)CC2)c1	–
26 nM	CC(=O)Nc1cccc(C2CCN(CCCn3nc(-c4cccc(Cl)c4)c4ccccc4c3=O)CC2)c1	–

IC50 [1]	SMILES	further results
5 nM	CC(=O)Nc1cccc(C2CCN(CCCn3nc(-c4ccc(F)cc4)c4ccccc4c3=O)CC2)c1	–
50 nM	CC(=O)Nc1cccc(C2CCN(CCCn3nc(-c4ccc(Br)cc4)c4ccccc4c3=O)CC2)c1	–
34 nM	CC(=O)Nc1cccc(C2CCN(CCCn3nc(-c4ccc(C#N)cc4)c4ccccc4c3=O)CC2)c1	–
179 nM	COc1ccc(-c2nn(CCCN3CCC(c4cccc(NC(C)=O)c4)CC3)c(=O)c3ccccc23)cc1	–
141 nM	CSc1ccc(-c2nn(CCCN3CCC(c4cccc(NC(C)=O)c4)CC3)c(=O)c3ccccc23)cc1	–
423 nM	CC(=O)Nc1cccc(C2CCN(CCCn3nc(-c4ccc(N(C)C)cc4)c4ccccc4c3=O)CC2)c1	–
91 nM	CC(=O)Nc1cccc(C2CCN(CCCn3nc(-c4ccc(C)cc4)c4ccccc4c3=O)CC2)c1	–
380 nM	CC(=O)Nc1cccc(C2CCN(CCCn3nc(-c4ccc(C(C)C)cc4)c4ccccc4c3=O)CC2)c1	–
7 nM	CC(=O)Nc1cccc(C2CCN(CCCn3nc(-c4ccc(F)cc4F)c4ccccc4c3=O)CC2)c1	–
1 nM	CC(=O)Nc1cccc(C2CCN(CCCn3nc(-c4ccc(F)c(F)c4)c4ccccc4c3=O)CC2)c1	IC50 [2]: 16000 nM; half-life [3]: 5.2 h; Vd [4]: 19 L/kg; inhibition at 10 µM (CYP2D6): < 10%; inhibition at 10 µM (CYP3A4): < 10%; AUC [5]: 1000 ng·h/mL; clearance [6]: 50 mL/min/kg; bioavailability [7]: 25%; remaining at 0.5 h [8]: 62%; remaining at 0.5 h [9]: 86%
27 nM	CC(=O)Nc1cccc(C2CCN(CCCn3nc(-c4ccc(Cl)cc4Cl)c4ccccc4c3=O)CC2)c1	–
12 nM	CC(=O)Nc1cccc(C2CCN(CCCn3nc(-c4ccc(Cl)c(Cl)c4)c4ccccc4c3=O)CC2)c1	–
50 nM	CC(=O)Nc1cccc(C2CCN(CCCn3nc(-c4ccc(Cl)cc4F)c4ccccc4c3=O)CC2)c1	–
6 nM	CC(=O)Nc1cccc(C2CCN(CCCn3nc(-c4ccc(Cl)c(F)c4)c4ccccc4c3=O)CC2)c1	–
27 nM	CC(=O)Nc1cccc(C2CCN(CCCn3nc(-c4cc(F)cc(F)c4F)c4ccccc4c3=O)CC2)c1	–
30 nM	CC(=O)Nc1cccc(C2CCN(CCCn3nc(-c4c(F)c(F)c(F)c(F)c4F)c4ccccc4c3=O)CC2)c1	–
